The values below come from ChEMBL document CHEMBL1152534, “Synthesis of oxalamide and triazine derivatives as a novel class of hybrid 4-aminoquinoline with potent antiplasmodial activity” (Bioorg Med Chem, 2009).

Converted amounts (≈) assume the structure as drawn.

Assay [1] deals with Plasmodium yoelii. Briefly: Antiplasmodial activity against Plasmodium yoelii infected in Swiss mice (Mus musculus) erythrocytes assessed as inhibition of beta-hematin formation after 16 hrs by fluorescence assay. The class given is functional, organism-based. As to conditions: Plasmodium yoelii, 16 h; in the assay text read “absorbance measurement at 400 nm” for “fluorescence assay”. Summed up:
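Plasma came from P. yoelii-infected mouse blood at about 50% parasitemia, collected in citrate and centrifuged. The mix held 100 mM sodium acetate pH 5.1, 50 µL plasma and 100 µM hemin substrate in 1.0 mL, run in triplicate at 37 °C for 16 h with shaking. The pellet was dissolved in Tris-HCl pH 7.4 with 2.5% SDS. Absorbance at 400 nm; IC50 by non-linear regression.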

Assay [2] relates to Plasmodium yoelii. Briefly: Antimalarial activity against chloroquine-resistant Plasmodium yoelii N67 infected in Swiss mice (Mus musculus) assessed as inhibition of parasitaemia at 10 mg/kg, perorally administered for 4 days measured on day 4 post-infection. The format is functional. As to conditions: N67, 96 h, route oral. An outline of the steps: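 Swiss mice were inoculated with 1 × 10⁶ P. yoelii N-67 parasitized RBC on day 0. Groups of five were dosed with chloroquine orally at 10 mg/kg once daily from day 0 to 3. Parasitaemia was read from thin blood smears on day 4, and percent suppression was calculated from the group mean against untreated controls.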

The term IC50 denotes the point on the concentration scale where inhibition reaches its midpoint. In general, inhibition in vivo refers to the relative decrease from the control value, in per cent. As for `CCN(CC)CCCC(C)Nc1ccnc2cc(Cl)ccc12` (configuration not stated) [CHLOROQUINE], the IC50 in assay [1] was 4.87 µg/mL (≈ 15.2 µM). Further, in assay [2], the inhibition in vivo at 10 mg/kg was found to be 99%.
